Source: ChEMBL document CHEMBL3425459, “Structure-activity studies in the development of a hydrazone based inhibitor of adipose-triglyceride lipase (ATGL)” (Bioorg Med Chem, 2015)
Activity calls are given as the source filed them. The rule behind the calls is not given here.

Legend:
[1] = molecular target: T1, Patatin-like phospholipase domain-containing protein 2 (Mus musculus, UniProt Q8BJ56); assay: Inhibition of mouse recombinant ATGL expressed in African green monkey COS7 cells assessed as reduction in triglyceride hydrolase activity using radio-labelled triolein substrate incubated for 1 hr by liquid scintillation counting; format: cell-based, COS-7
T1 sequence (Q8BJ56 whole entry): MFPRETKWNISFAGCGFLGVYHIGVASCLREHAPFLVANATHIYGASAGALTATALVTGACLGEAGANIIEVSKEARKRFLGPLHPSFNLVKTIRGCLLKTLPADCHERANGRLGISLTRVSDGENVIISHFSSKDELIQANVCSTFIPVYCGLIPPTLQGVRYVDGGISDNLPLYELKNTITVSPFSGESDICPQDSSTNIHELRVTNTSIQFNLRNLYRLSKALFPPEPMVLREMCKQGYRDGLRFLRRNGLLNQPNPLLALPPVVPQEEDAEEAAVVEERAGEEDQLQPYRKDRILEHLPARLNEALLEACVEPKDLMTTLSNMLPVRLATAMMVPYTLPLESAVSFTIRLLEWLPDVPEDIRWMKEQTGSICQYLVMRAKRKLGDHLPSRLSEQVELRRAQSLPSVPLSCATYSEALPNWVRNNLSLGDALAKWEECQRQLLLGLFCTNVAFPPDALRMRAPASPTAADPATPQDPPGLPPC

[2] = molecular target: T2, Patatin-like phospholipase domain-containing protein 2 (Mus musculus) (UniProt Q8BJ56); assay: Inhibition of mouse recombinant ATGL expressed in African green monkey COS7 cells assessed as reduction in triglyceride hydrolase activity at 200 uM using radio-labelled triolein substrate incubated for 1 hr by liquid scintillation counting; format: cell-based; settings: COS-7
T2 sequence (whole entry): T1 sequence (Q8BJ56 whole entry)
Procedure, shortened: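 Lysate (20 μg protein) of COS-7 cells transfected with murine ATGL DNA, sonicated in pH 7.0 sucrose/EDTA/DTT/protease-inhibitor buffer and cleared at 1000×g. Mixed 1:1 with radiolabelled triolein emulsion (prepared at 330 μM, 40,000 cpm/nmol, PC/PI, 100 mM potassium phosphate pH 7.0, 5% FA-free BSA) ± 200 μM inhibitor for 1 h at 37 °C. Released FA counted by scintillation after methanol/chloroform/heptane extraction at pH 10.5.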

Adipose tissue [3] = assay: Inhibition of lipolysis in hormone-sensitive lipase knock out mouse white adipose tissue fat pads assessed as reduction in fatty acids release at 10 to 200 uM; format: functional, tissue-based
Adipose tissue [4] = assay: Inhibition of lipolysis in adipose triglyceride lipase knock out mouse white adipose tissue fat pads assessed as reduction in fatty acids release at 10 to 200 uM; format: functional, tissue-based
Adipose tissue [5] = assay: Inhibition of lipolysis in wild type mouse white adipose tissue fat pads assessed as reduction in fatty acids release at 10 to 200 uM; format: functional, tissue-based
[6] = molecular target: T3, Lipoprotein lipase (Homo sapiens) (UniProt P06858); assay: Inhibition of lipoprotein lipase (unknown origin) at 100 uM incubated for 1 hr
T3 sequence (whole entry): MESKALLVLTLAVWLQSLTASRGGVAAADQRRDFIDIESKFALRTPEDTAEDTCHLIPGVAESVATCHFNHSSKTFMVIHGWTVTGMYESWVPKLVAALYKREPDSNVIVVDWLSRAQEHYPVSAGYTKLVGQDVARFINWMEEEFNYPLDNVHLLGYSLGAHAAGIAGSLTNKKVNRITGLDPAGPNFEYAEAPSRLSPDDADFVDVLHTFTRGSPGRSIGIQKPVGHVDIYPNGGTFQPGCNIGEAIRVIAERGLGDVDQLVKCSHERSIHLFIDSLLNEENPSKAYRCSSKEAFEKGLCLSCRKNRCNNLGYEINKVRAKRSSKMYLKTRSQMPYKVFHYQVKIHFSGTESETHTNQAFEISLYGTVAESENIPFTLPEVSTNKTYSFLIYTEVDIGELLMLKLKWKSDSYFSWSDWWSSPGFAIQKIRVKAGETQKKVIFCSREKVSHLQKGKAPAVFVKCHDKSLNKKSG
Procedure, shortened: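 Purified recombinant LPL (2 μl) was incubated with radiolabelled triolein emulsion, with or without inhibitor, for 1 h at 37 °C. The emulsion was prepared at 330 μM triolein with PC/PI in pH 7.0 phosphate and 5% BSA. Liberated fatty acids were extracted into the alkaline upper phase and quantified by liquid scintillation counting.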

[7] = molecular target: T4, Monoglyceride lipase (Homo sapiens) (UniProt Q99685); assay: Inhibition of monoglyceride lipase (unknown origin) at 100 uM incubated for 1 hr
T4 sequence (whole entry): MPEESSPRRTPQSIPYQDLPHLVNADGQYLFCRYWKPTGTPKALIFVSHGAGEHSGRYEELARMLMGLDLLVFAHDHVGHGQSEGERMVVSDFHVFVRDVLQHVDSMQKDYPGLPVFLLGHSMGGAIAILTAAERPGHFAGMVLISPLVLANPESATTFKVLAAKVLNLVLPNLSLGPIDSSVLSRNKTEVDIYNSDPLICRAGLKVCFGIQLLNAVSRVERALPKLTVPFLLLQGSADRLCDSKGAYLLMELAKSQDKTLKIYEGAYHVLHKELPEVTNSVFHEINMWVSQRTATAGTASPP

[8] = Toxicity in mouse AML-12 cells at 1 to 200 uM by Tox4 test; format: cell-based; settings: aml-12, 200 µM

Row | SMILES | IC50 [1] [µM] | further results
1 | CN(C)c1ccc(/C=N/N2CCN(c3ccccc3)CC2)cc1 | > 200 | 
2 | CCC/C=C/C=N/N1CCN(c2ccccc2)CC1 | > 200 | 
3 | CCCOc1cccc(/C=N/N2CCN(c3ccccc3)CC2)c1 | > 200 | Efficacy [2]: 14%
4 | COc1cc(/C=N/N2CCN(c3ccccc3)CC2)cc(OC)c1OC | > 200 | 
5 | C1=C(/C=N/N2CCN(c3ccccc3)CC2)CCCC1 | 130 | 
6 | C(=N\N1CCN(c2ccccc2)CC1)/c1cccc(Oc2ccccc2)c1 | > 200 | Efficacy [2]: 24%
7 | COc1cc(OC)c(OC)cc1/C=N/N1CCN(c2ccccc2)CC1 | > 200 | 
8 | Oc1ccc(/C=N/N2CCN(c3ccccc3)CC2)cc1O |  | inhibition (Adipose tissue [3]): Active; inhibition (Adipose tissue [4]): Active; inhibition (Adipose tissue [5]): Active
9 | Oc1ccc(/C=N/N2CCN(c3ccccc3)CC2)c(O)c1 |  | inhibition (Adipose tissue [3]): Active; inhibition [6]: inactive; inhibition (Adipose tissue [4]): Active; inhibition (Adipose tissue [5]): Active; inhibition [7]: inactive; Activity [8]: Toxic
10 | Oc1ccc(/C=N/N2CCC(Cc3ccccc3)CC2)c(O)c1 | > 200 | 
11 | C(=N\N1CCN(c2ccccc2)CC1)/c1ccc2ccccc2c1 | > 200 | 
12 | COc1ccc(/C=N/N2CCN(c3ccccc3)CC2)cc1O | 80 | 
13 | Oc1ccc(/C=N/N2CCN(Cc3ccccc3)CC2)c(O)c1 | > 200 | 
14 | C(=N\N1CCN(c2ccccc2)CC1)/c1ccc2c(c1)OCCO2 | > 200 | 
15 | COc1ccc(NC(=O)N2CCN(c3ccccc3)CC2)cc1OC | > 200 | 
16 | Oc1ccc(/C=N/N2CCN(c3ccncc3)CC2)c(O)c1 | > 200 | 
17 | Cc1ccc(/C=N/N2CCN(c3ccccc3)CC2)cc1 | > 200 | 
18 | Oc1ccc(/C=N/N2CCN(c3ccccc3)CC2)cc1 | 50 | 
19 | C(=N\N1CCN(c2ccccc2)CC1)/c1cccc2ccccc12 | 200 | 
20 | CC(=O)Nc1ccc(/C=N/N2CCN(c3ccccc3)CC2)cc1 | > 200 | 
21 | C(=N\N1CCN(c2ccccc2)CC1)/C1CCCCC1 | 200 | 
22 | CN(CCO)c1ccc(/C=N/N2CCN(c3ccccc3)CC2)cc1 | > 200 | 
23 | Oc1ccc(/C=N/N2CCN(C3CCCCC3)CC2)c(O)c1 | > 200 | 

Row | SMILES | IC50 [1] [µM] | further results
24 | N#Cc1ccccc1/C=N/N1CCN(c2ccccc2)CC1 | 120 | Efficacy [2]: 60%
25 | Oc1cccc(/C=N/N2CCN(c3ccccc3)CC2)c1 | 70 | 
26 | Oc1ccccc1/C=N/N1CCN(c2ccccc2)CC1 | 75 | 
27 | C(=N\N1CCN(c2ccccc2)CC1)/c1ccncc1 | 140 | 
28 | C(=N\N1CCN(c2ccccc2)CC1)/c1ccc2c(c1)OCO2 | > 200 | 
29 | COc1cc(/C=N/N2CCN(c3ccccc3)CC2)ccc1O | 60 | 
30 | Clc1ccc(/C=N/N2CCN(c3ccccc3)CC2)c(Cl)c1 | > 200 | 
31 | O=c1[nH]c2ccc(/C=N/N3CCN(c4ccccc4)CC3)cc2[nH]1 | > 200 | 
32 | CCCC/C=N/N1CCN(c2ccccc2)CC1 | > 200 | 
33 | Oc1ccc(CN2CCN(c3ccccc3)CC2)cc1O | > 200 | 
34 | CCOC(=O)c1nn(-c2ccc(N(C)C)cc2)cc1O | 120 | 
35 | Cc1cccc(N2CCN(/N=C/c3ccc(O)cc3O)CC2)c1 | > 200 | 
36 | Brc1ccccc1/C=N/N1CCN(c2ccccc2)CC1 | > 150 | 
37 | C(=N\N1CCN(c2ccccc2)CC1)/c1ccccn1 | > 200 | 
38 | Oc1ccc(/C=N/N2CCN(CCc3ccccc3)CC2)c(O)c1 | > 200 | 
39 | C(=N\N1CCN(c2ccccc2)CC1)/c1ccc2ccccc2n1 | > 200 | 
40 | O=[N+]([O-])c1ccccc1/C=N/N1CCN(c2ccccc2)CC1 | 180 | 
41 | COc1ccc(C(=O)NN2CCN(c3ccccc3)CC2)cc1OC | > 200 | 
42 | Oc1ccc(/C=N/N2CCCN(c3ccccc3)CC2)c(O)c1 | > 200 | 
43 | C(=N\N1CCN(c2ccccc2)CC1)/c1cccnc1 | > 200 | 
44 | COc1ccc(/C=N/N2CCN(c3ccccc3)CC2)cc1OC | 100 | 
45 | Clc1ccc(/C=N/N2CCN(c3ccccc3)CC2)cc1Cl | > 200 | 
46 | Oc1ccc(/C=N/N2CCN(C3CCCC3)CC2)c(O)c1 | > 200 | 
